# This is a sample that favours compounds with a hit; in the whole collection about 4% have one here.
# PHOSPHO1 inh: blocks human PHOSPHO1 phosphatase activity. inhibition, % at 13.3 µM. Q8TCT1. actives 1.1% (n = 290,000). recombinant PHOSPHO1, absorbance phosphatase assay; in the data active = inhibition above about 60%
# KCNK9 inh: blocks the human KCNK9 two-pore domain potassium channel; Q9NPC2; AID 488922; HEK293 KCNK9, FluxOR thallium flux fluorescence; active compounds read low; B-score at 10 µM; actives 1.2% (n = 310,000);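 active = ratio B-score over 3 SD below the library mean, with starting fluorescence within 5 SD of its mean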;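 also: negative B-score means less thallium flux so channel inhibition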
# hERG rescue: compounds protecting human hERG from proarrhythmic drug block; Q12809; CHO-hERG, FluxOR thallium flux, dofetilide IC70 present; activation (rescue from dofetilide block), less the hit threshold, % at 10 µM; actives 0.51% (n = 310,000);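 active = activation above the mean of controls blocked by dofetilide plus 5 SD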;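 also: thallium influx through hERG after potassium depolarization seen as dye fluorescence rise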
# KCNQ1 inh: human KCNQ1 channel inhibition; CHO-K1 KCNQ1, FluxOR thallium flux fluorescence; active compounds read high; B-score at 10 µM; P51787; actives 1.3% (n = 310,000);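 active = compounds whose thallium flux B-score, printed positive for inhibition, exceeds three library SD while starting fluorescence stays within three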;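 also: channel opened by potassium depolarization with thallium stimulus after 20 min compound exposure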
# KCNK3 block: human KCNK3 channel inhibition, primary screen; O14649; actives 0.84% (n = 340,000); B-score at 10 µM; CHO-KCNK3 thallium flux, FluxOR fluorescence; active compounds read low;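 active = B-score under library mean minus 4 SD, starting fluorescence ratio at most library mean plus 5 SD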;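 also: more negative B-score means stronger inhibition of thallium flux through KCNK3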
# KCNQ1 pot: potentiates or activates the human KCNQ1 potassium channel; CHO-K1 KCNQ1, thallium flux FluxOR fluorescence; active compounds read high; B-score at 10 µM; actives 0.35% (n = 310,000); AID 2648;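 active = fluorescence ratio B-score, a plate-corrected score, at least three library SD, with initial intensity B-score within 5 SD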
#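 Test system: CHO-K1 cells stably expressing KCNQ1 / Medium: assay buffer / Also added: depolarizing K+/Tl+ stimulus, K2SO4 and Tl2SO4 each 12.5 mM in 5x stock / Incubation: 90 min dye loading and 20 min compound exposure, both at room temperature / Signal: thallium influx via FluxOR fluorescence, kinetic imaging / Evaluation: B score of baseline-normalized fluorescence ratio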
# The depositor's hits bear a star; i = inactive; . = not tested or not shown.
SMILES,PHOSPHO1 inh,KCNK9 inh,hERG rescue,KCNQ1 inh,KCNK3 block,KCNQ1 pot
Cc1ccc(C(C)C)c(OCCNC(=S)Nc2cccc3ccccc23)c1,11,i,-9,8*,i,i
COc1ccc(Cl)cc1-c1n[nH]c(=S)n1C,85*,i,-10,i,i,i
Cc1ccc(C)c(C(=O)CC2(O)C(=O)N(C)c3ccccc32)c1 (stereo unspecified),23,i,-9,i,i,i
C[C@H](CO)N1C[C@H](C)[C@@H](CN(C)Cc2ccncc2)Oc2c(NC(=O)Cc3ccccc3)cccc2C1=O,.,.,.,.,-11*,.
CC(C)[C@H](NC(=O)N1CC(=O)Nc2ccccc21)C(=O)N[C@@H](Cc1ccccc1)C(=O)O,13,i,-4,i,i,i
O=C(NC(=S)N1CCN(c2ccc(F)cc2)CC1)C12CC3CC(CC(C3)C1)C2,6,i,-4,i,i,i
CCC(=O)Nc1ccccc1C(=O)OCC(=O)c1cccc2ccccc12,-6,-7.3*,-10,i,-11*,i
COc1ccc(F)cc1C(=O)C1CCCN(Cc2c[nH]c3ccccc23)C1 (stereo unspecified),15,i,-9,i,i,i
Cc1ccc2nc(N(CCCN(C)C)C(=O)c3cc(-c4cccs4)nc4ccccc34)sc2c1,31,i,-31,8*,i,i
CCCn1c(N)c(N(CCOC)C(=O)c2ccccc2)c(=O)[nH]c1=O,10,i,-4,i,i,i
CC1=NN(C(N)=S)C(=O)C1N=Nc1ccccc1C(=O)O (stereo unspecified),62*,i,-8,i,i,i
COc1ccc(-n2cc(-c3ccc(Cl)cc3)[nH]c2=S)cc1,60*,i,-9,i,i,i
O=C(NCc1ccc(F)cc1)C(c1ccncc1)N(C(=O)c1csnn1)C1CC1 (stereo unspecified),38,i,-9,i,i,i
O=C(Nc1ccc(C(=O)N2CCOCC2)cc1)C1CCCC1,.,.,.,.,i,.
Cc1ccc(NC(=O)CSc2ncccn2)cc1S(=O)(=O)N1CCCCC1,.,i,-11,i,i,i
COc1ccc(C2=NN(C(=O)c3ccccc3)C(c3ccc(OC)c(OC)c3)C2)cc1OC (stereo unspecified),32,i,-7,i,i,i
O=C(Nc1ccc(Cl)cc1)N(C1=NCCC1)c1ccc(OC(F)F)cc1,9,i,-16,6*,i,i
Cc1snc(SCC(=O)c2ccc([N+](=O)[O-])cc2)c1C#N,72*,.,.,.,i,.
CCOc1ccccc1-c1n[nH]c(=S)o1,100*,i,-9,i,i,i
CCS(=O)(=O)c1ccc(C(=O)NC2CC2)c(Cl)c1Cl,60*,i,-9,i,i,i
COc1ccccc1NC(=O)CSCC(=O)N1c2ccccc2CCc2ccccc21,2,-7.1*,-10,i,i,i
CCc1noc(C)c1C(=O)N1CCCC1,14,i,-7,i,i,i
O=C(Nc1cccc(F)c1)c1cc(S(=O)(=O)N2CCC3(CC2)OCCO3)ccc1F,-19,i,-15,i,.,i
CCC(CC)C(=O)N1CC(=O)Nc2ccc(C)cc2C1c1ccccc1 (stereo unspecified),37,i,-1,i,i,i
CN(C)c1ccc(N=C/C=C2/N(C)c3ccccc3C2(C)C)cc1,-7,i,-19,6*,i,i
Cc1nc2ccccc2c(=O)n1/N=C/c1c(O)ccc2ccccc12,19,i,-13,i,i,i
COC(=O)CNc1nc(Cl)nc(Nc2ccc(C)cc2)n1,16,i,6.7*,i,i,i
COc1ccc(S(=O)(=O)N2CCc3ccccc32)cc1C(=O)NCC(c1ccco1)N1CCCC1 (stereo unspecified),.,.,.,.,i,.
N#CC1c2ccccc2C=CN1C(=O)c1ccccc1 (stereo unspecified),12,i,-8,i,i,i
